Consider three compounds from ChEMBL document CHEMBL4138226, “Marine Natural Product Honaucin A Attenuates Inflammation by Activating the Nrf2-ARE Pathway” (J Nat Prod, 2018).

For data set [1], the target named is T1, Kelch-like ECH-associated protein 1/Nuclear factor erythroid 2-related factor 2 (Mus musculus) (UniProt Q60795+Q9Z2X8). Nature of the data set: Activation of Keap1/Nrf2 in mouse LPS-induced RAW264.7 cells assessed as increase in Srxn1 expression level at 4 to 12 uM pretreated for 1 hr followed by LPS addition measured after 30 to 180 mins. Format: cell-based. Put shortly:
(§1)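 RAW 264.7 macrophages (DMEM, 10% FBS) grown near confluent; compound (4 or 12 μM) or EtOH vehicle 1 h at 37 °C, then LPS (E. coli O26:B6, 0.5 μg/mL) for 30 or 180 min; triplicate wells. TRIzol total RNA, rRNA depletion, Illumina HiSeq2000 100 bp single-end reads; DESeq2 differential expression versus matched LPS-only control.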

The target in data set [2] is T1, Kelch-like ECH-associated protein 1/Nuclear factor erythroid 2-related factor 2 (Mus musculus). Nature of the data set: Activation of Keap1/Nrf2 in mouse LPS-induced RAW264.7 cells assessed as change in Cd300lb expression level at 4 to 12 uM pretreated for 1 hr followed by LPS addition measured after 30 to 180 mins. Type of data set: cell-based. Put shortly:
as §1

Data set [3] shares this target. Nature of the data set: Activation of Keap1/Nrf2 in mouse LPS-induced RAW264.7 cells assessed as change in Cd83 expression level at 4 to 12 uM pretreated for 1 hr followed by LPS addition measured after 30 to 180 mins. Format: cell-based. In outline:
as §1

Data set [4] has the same target. Nature of the data set: Activation of Keap1/Nrf2 in mouse LPS-induced RAW264.7 cells assessed as increase in Akr1b8 expression level at 4 to 12 uM pretreated for 1 hr followed by LPS addition measured after 30 to 180 mins. Type of data set: cell-based. Put shortly:
as §1

Data set [5] has the same target. Nature of the data set: Activation of Keap1/Nrf2 in mouse LPS-induced RAW264.7 cells assessed as increase in […] expression level at 4 to 12 uM pretreated for 1 hr followed by LPS addition measured after 30 to 180 mins. Format: cell-based. Put shortly:
as §1

For data set [6] the target is unchanged. Nature of the data set: Activation of Keap1/Nrf2 in mouse LPS-induced RAW264.7 cells assessed as change in Procr expression level at 4 to 12 uM pretreated for 1 hr followed by LPS addition measured after 30 to 180 mins. Format: cell-based. In outline:
as §1

For data set [7] the target is unchanged. Nature of the data set: Activation of Keap1/Nrf2 in mouse LPS-induced RAW264.7 cells assessed as change in TNF expression level at 4 to 12 uM pretreated for 1 hr followed by LPS addition measured after 30 to 180 mins. Format: cell-based. Put shortly:
as §1

The target is the same in data set [8]. Nature of the data set: Activation of Keap1/Nrf2 in mouse LPS-induced RAW264.7 cells assessed as change in Nfkbiz expression level at 4 to 12 uM pretreated for 1 hr followed by LPS addition measured after 30 to 180 mins. Format: cell-based. Put shortly:
as §1

For data set [9] the target is unchanged. Nature of the data set: Activation of Keap1/Nrf2 in mouse LPS-induced RAW264.7 cells assessed as change in Fosl1 expression level at 4 to 12 uM pretreated for 1 hr followed by LPS addition measured after 30 to 180 mins. Type of data set: cell-based. Put shortly:
as §1

The target is the same in data set [10]. Nature of the data set: Activation of Keap1/Nrf2 in mouse LPS-induced RAW264.7 cells assessed as change in Ccrl2 expression level at 4 to 12 uM pretreated for 1 hr followed by LPS addition measured after 30 to 180 mins. Type of data set: cell-based. In outline: as §1
The target is the same in data set [11]. Nature of the data set: Activation of Keap1/Nrf2 in mouse LPS-induced RAW264.7 cells assessed as change in Fos expression level at 4 to 12 uM pretreated for 1 hr followed by LPS addition measured after 30 to 180 mins. Type of data set: cell-based. In outline:
as §1

Data set [12] has the same target. Nature of the data set: Activation of Keap1/Nrf2 in mouse LPS-induced RAW264.7 cells assessed as increase in Sqstm1 expression level at 4 to 12 uM pretreated for 1 hr followed by LPS addition measured after 30 to 180 mins. Format: cell-based. In outline: as §1
Data set [13] has the same target. Nature of the data set: Activation of Keap1/Nrf2 in mouse LPS-induced RAW264.7 cells assessed as change in Tnfaip3 expression level at 4 to 12 uM pretreated for 1 hr followed by LPS addition measured after 30 to 180 mins. Type of data set: cell-based. Put shortly: as §1
Data set [14] has the same target. Nature of the data set: Activation of Keap1/Nrf2 in mouse LPS-induced RAW264.7 cells assessed as change in Irf1 expression level at 4 to 12 uM pretreated for 1 hr followed by LPS addition measured after 30 to 180 mins. Format: cell-based. Put shortly: as §1
For data set [15] the target is unchanged. Nature of the data set: Activation of Keap1/Nrf2 in mouse LPS-induced RAW264.7 cells assessed as change in IL-1alpha expression level at 4 to 12 uM pretreated for 1 hr followed by LPS addition measured after 30 to 180 mins. Type of data set: cell-based. In outline: as §1
Data set [16] has as its target T2, Keap1/Nrf2 (Homo sapiens) (UniProt Q16236+Q14145). Nature of the data set: Activation of Keap1/Nrf2 in human MCF7 cells assessed as Nrf2 stabilization incubated overnight by luciferase reporter gene based luminescence assay. Format: cell-based. In outline: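 NRF2 luciferase reporter MCF7 stable cells in DMEM/10% FBS with G418, seeded 5 × 10^4 cells/well, overnight adherence; DMSO-dissolved compound 1.98–15.0 μM, overnight 37 °C/5% CO2. Lysed in passive lysis buffer, firefly luciferase substrate injected, luminescence read. Activation (%) = (treated − untreated)/untreated × 100, DMSO value subtracted; tBHQ and DMF positive controls; three technical replicates per biological replicate.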

Data set [17] addresses T1, Kelch-like ECH-associated protein 1/Nuclear factor erythroid 2-related factor 2 (Mus musculus). Nature of the data set: Activation of Keap1/Nrf2 in mouse LPS-induced RAW264.7 cells assessed as downregulation of Socs3 expression level at 4 to 12 uM pretreated for 1 hr followed by LPS addition measured after 30 mins. Format: cell-based. In outline:
as §1

For data set [18] the target is unchanged. Nature of the data set: Activation of Keap1/Nrf2 in mouse LPS-induced RAW264.7 cells assessed as change in Ccl22 expression level at 4 to 12 uM pretreated for 1 hr followed by LPS addition measured after 30 to 180 mins. Type of data set: cell-based. In outline: as §1
For data set [19] the target is unchanged. Nature of the data set: Activation of Keap1/Nrf2 in mouse LPS-induced RAW264.7 cells assessed as change in […] expression level at 4 to 12 uM pretreated for 1 hr followed by LPS addition measured after 30 to 180 mins. Format: cell-based. Put shortly: as §1
Data set [20] deals with Mus musculus. Nature of the data set: Antiinflammatory activity in hypersensitivity CD1 mouse ear edema model assessed as PMA-induced ear edema at 3 umol/ear applied topically pretreated for 10 mins followed by PMA application measured after 6 hrs (reference value: 32.5 +/- 7.5%). Format: functional.
Data set [21] concerns Mus musculus. Nature of the data set: Antiinflammatory activity in hypersensitivity CD1 mouse ear edema model assessed as PMA-induced ear edema at 0.1 umol/ear applied topically pretreated for 10 mins followed by PMA application measured after 6 hrs (reference value: 32.5 +/- 7.5%). Type of data set: functional.
Data set [22] concerns the target T1, Kelch-like ECH-associated protein 1/Nuclear factor erythroid 2-related factor 2 (Mus musculus). Nature of the data set: Activation of Keap1/Nrf2 in mouse LPS-induced RAW264.7 cells assessed as change in Nfkbia expression level at 4 to 12 uM pretreated for 1 hr followed by LPS addition measured after 30 to 180 mins. Type of data set: cell-based. Put shortly:
as §1

The subject of the next data set is MCF7. Nature of the data set: Cytotoxicity against human MCF7 cells assessed as decrease in cell viability at 15 uM by MTT assay. Format: cell-based. The settings on record: mcf7, 15 µM. Put shortly: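 Nrf2-reporter MCF7 cells seeded and dosed as in the reporter assay (1.98–15.0 μM in DMSO, overnight at 37 °C). Cells washed, then 1 mg/mL MTT in serum-free DMEM for 25 min at 37 °C. Formazan dissolved in DMSO, absorbance read at 570 and 630 nm, background subtracted. Viability given as % of untreated control, mean ± standard error.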
A general note: Tetrazolium assays rely on reduction of a dye to a coloured formazan, in cell work by metabolically active cells.

Data set [23] addresses T1, Kelch-like ECH-associated protein 1/Nuclear factor erythroid 2-related factor 2 (Mus musculus). Nature of the data set: Activation of Keap1/Nrf2 in mouse LPS-induced RAW264.7 cells assessed as change in IL-1beta expression level at 4 to 12 uM pretreated for 1 hr followed by LPS addition measured after 30 to 180 mins. Format: cell-based. In outline: as §1
In data set [24] the test system is Mus musculus. Nature of the data set: Antiinflammatory activity in hypersensitivity CD1 mouse ear edema model assessed as PMA-induced ear edema at 1 umol/ear applied topically pretreated for 10 mins followed by PMA application measured after 6 hrs (reference value: 32.5 +/- 7.5%). Format: functional.
Data set [25] concerns the target T1, Kelch-like ECH-associated protein 1/Nuclear factor erythroid 2-related factor 2 (Mus musculus). Nature of the data set: Activation of Keap1/Nrf2 in mouse LPS-induced RAW264.7 cells assessed as downregulation of Rasgef1 expression level at 4 to 12 uM pretreated for 1 hr followed by LPS addition measured after 30 mins. Format: cell-based. In outline: as §1
Data set [26] has the same target. Nature of the data set: Activation of Keap1/Nrf2 in mouse LPS-induced RAW264.7 cells assessed as increase in Slc7a11 expression level at 4 to 12 uM pretreated for 1 hr followed by LPS addition measured after 30 to 180 mins. Format: cell-based. Put shortly:
as §1

For data set [27] the target is unchanged. Nature of the data set: Activation of Keap1/Nrf2 in mouse LPS-induced RAW264.7 cells assessed as change in IFNb1 expression level at 4 to 12 uM pretreated for 1 hr followed by LPS addition measured after 30 to 180 mins. Format: cell-based. In outline:
as §1

Data set [28] has the same target. Nature of the data set: Activation of Keap1/Nrf2 in mouse LPS-induced RAW264.7 cells assessed as increase in Hmox1 expression level at 12 uM pretreated for 1 hr followed by LPS addition measured after 30 to 180 mins. Type of data set: cell-based. In outline: as §1
The test system of data set [29] is Mus musculus. Nature of the data set: Antiinflammatory activity in hypersensitivity CD1 mouse ear edema model assessed as PMA-induced ear edema at 0.3 umol/ear applied topically pretreated for 10 mins followed by PMA application measured after 6 hrs (reference value: 32.5 +/- 7.5%). Format: functional.
The target in data set [30] is T1, Kelch-like ECH-associated protein 1/Nuclear factor erythroid 2-related factor 2 (Mus musculus). Nature of the data set: Activation of Keap1/Nrf2 in mouse LPS-induced RAW264.7 cells assessed as increase in Prdx1 expression level at 4 to 12 uM pretreated for 1 hr followed by LPS addition measured after 30 to 180 mins. Format: cell-based. In outline: as §1
Data set [31] has the same target. Nature of the data set: Activation of Keap1/Nrf2 in mouse LPS-induced RAW264.7 cells assessed as increase in Gclm expression level at 4 to 12 uM pretreated for 1 hr followed by LPS addition measured after 30 to 180 mins. Type of data set: cell-based. Put shortly: as §1
In data set [32] the target is T2, Keap1/Nrf2 (Homo sapiens). Nature of the data set: Activation of Keap1/Nrf2 in human MCF7 cells assessed as Nrf2 stabilization at 15 uM incubated overnight by luciferase reporter gene based luminescence assay. Type of data set: cell-based. In outline:
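MCF7 cells stably carrying an Nrf2-responsive firefly luciferase construct, grown with G418, seeded 5 × 10^4 cells/well and left overnight at 37 °C. Compound added in DMSO (tested range 1.98–15.0 μM), incubated overnight. Cells washed, lysed 15 min at room temperature, luminescence read after substrate injection. Activation = % RLU over untreated cells, DMSO value subtracted. Triplicate technical wells; positive controls tBHQ and DMF.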
On the technique in general: A reporter such as luciferase makes a cellular process visible.

Counter-ions that a name gives are not always drawn. The source made the active and inactive calls. The calls are words filed in the database; no cut-off is given here.

T1 sequence (Q60795 whole entry, looked up): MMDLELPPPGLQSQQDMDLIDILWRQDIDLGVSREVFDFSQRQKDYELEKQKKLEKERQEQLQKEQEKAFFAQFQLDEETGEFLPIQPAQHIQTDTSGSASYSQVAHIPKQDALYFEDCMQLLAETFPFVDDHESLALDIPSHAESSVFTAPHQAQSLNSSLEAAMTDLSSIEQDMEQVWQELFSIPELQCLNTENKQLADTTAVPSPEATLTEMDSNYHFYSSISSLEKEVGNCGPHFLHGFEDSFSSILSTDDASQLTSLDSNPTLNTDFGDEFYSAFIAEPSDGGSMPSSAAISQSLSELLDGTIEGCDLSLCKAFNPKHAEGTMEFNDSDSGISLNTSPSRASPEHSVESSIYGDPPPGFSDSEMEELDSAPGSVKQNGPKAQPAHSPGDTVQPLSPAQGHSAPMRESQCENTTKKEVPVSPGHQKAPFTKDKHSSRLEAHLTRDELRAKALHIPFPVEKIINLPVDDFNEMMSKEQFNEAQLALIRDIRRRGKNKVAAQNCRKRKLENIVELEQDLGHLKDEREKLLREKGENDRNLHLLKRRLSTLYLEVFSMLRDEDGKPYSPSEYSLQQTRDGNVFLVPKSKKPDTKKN
T1 sequence (Q9Z2X8 whole entry, looked up): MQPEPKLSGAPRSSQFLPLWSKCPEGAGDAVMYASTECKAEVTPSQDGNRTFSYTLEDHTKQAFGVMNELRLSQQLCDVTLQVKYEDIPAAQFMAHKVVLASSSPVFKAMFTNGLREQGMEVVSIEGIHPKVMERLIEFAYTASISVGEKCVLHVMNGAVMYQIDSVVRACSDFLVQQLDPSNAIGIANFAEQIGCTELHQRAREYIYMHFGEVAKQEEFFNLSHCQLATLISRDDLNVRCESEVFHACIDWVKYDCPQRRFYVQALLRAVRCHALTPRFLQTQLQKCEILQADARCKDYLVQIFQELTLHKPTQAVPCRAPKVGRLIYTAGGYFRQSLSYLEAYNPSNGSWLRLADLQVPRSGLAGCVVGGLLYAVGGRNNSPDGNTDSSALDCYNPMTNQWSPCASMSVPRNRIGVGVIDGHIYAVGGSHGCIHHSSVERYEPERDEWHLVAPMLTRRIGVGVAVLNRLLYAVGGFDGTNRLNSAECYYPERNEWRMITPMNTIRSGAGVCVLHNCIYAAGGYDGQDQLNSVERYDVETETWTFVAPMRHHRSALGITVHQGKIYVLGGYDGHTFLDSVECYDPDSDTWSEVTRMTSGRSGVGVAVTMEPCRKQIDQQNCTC
T2 sequence (Q14145 whole entry, looked up): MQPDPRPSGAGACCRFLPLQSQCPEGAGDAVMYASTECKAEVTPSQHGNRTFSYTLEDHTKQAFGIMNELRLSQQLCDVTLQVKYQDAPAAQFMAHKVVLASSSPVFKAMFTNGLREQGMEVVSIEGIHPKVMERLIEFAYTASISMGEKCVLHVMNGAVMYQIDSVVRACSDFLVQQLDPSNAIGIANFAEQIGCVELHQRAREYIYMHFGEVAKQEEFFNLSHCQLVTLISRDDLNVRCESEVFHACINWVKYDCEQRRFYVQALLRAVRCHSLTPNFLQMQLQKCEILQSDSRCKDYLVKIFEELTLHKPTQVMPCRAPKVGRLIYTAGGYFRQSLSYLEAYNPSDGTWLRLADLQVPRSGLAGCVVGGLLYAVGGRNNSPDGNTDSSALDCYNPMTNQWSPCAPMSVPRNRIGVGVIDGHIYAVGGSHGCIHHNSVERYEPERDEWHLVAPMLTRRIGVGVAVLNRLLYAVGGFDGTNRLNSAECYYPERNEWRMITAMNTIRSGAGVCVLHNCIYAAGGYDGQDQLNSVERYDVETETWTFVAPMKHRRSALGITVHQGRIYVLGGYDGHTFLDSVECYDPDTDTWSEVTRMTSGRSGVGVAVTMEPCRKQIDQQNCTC
T2 sequence (Q16236 whole entry, looked up): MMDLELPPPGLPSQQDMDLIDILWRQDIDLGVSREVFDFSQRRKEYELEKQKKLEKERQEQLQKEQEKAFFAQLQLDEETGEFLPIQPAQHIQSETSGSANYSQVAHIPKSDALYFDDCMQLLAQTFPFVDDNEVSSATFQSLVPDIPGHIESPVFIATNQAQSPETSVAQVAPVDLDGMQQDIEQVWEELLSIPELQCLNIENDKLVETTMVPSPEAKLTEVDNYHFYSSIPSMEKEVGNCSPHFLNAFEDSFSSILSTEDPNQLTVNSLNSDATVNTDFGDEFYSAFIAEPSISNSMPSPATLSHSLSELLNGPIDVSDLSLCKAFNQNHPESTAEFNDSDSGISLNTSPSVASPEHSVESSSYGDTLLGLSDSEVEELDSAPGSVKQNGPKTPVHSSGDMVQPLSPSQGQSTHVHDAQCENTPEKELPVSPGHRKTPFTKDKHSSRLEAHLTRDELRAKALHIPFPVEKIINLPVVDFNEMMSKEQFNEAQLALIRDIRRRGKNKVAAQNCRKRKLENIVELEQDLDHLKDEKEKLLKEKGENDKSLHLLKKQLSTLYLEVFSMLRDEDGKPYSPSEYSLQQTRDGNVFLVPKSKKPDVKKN

In the case of `O=C(/C=C/CCl)O[C@@H]1COC(=O)C1`, the result in data set [1], in data set [2], in data set [3], in data set [4], in data set [5] and in data set [6] was Active. Also, the outcome in data set [7], in data set [8], in [9], in data set [10], in [11] and in data set [12] was Active. The result in data set [13], in [14], in data set [15], in [17], in data set [18] and in data set [19] was Active. Moreover, the result in data set [22], in data set [23], in data set [25], in data set [26], in data set [27] and in [28] was Active. Besides, the result in [30] and in data set [31] was Active. The Activity entry in data set [16] was “Dose-dependent effect”; in the data set on Mus musculus [20], 51.4%; in the data set with Mus musculus [21], 17.1%; in the data set on MCF7, “Toxic”; in the data set on Mus musculus [24] it was 27.6%; in the data set with Mus musculus [29], 10%.

Consider `COC(=O)/C=C/C(=O)OC` [DIMETHYL FUMARATE], for which the Activity entry in the data set on MCF7 is listed as “Toxic”. Besides, the result in data set [32] was Active.

As for `CC(C)(C)c1cc(O)ccc1O` [E319], the Activity entry with MCF7 is “Toxic”. Also, the result in data set [32] was Active.
